For assay [1], the system named is Staphylococcus aureus. Put plainly: Binding affinity to methicillin-resistant Staphylococcus aureus MRSA2 assessed per 10^8 cells/ml at 5 uM after overnight incubation by fluorescence analysis. The format is functional, organism-based. A digest of the protocol: (§1)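 Incubated with compound, then pelleted, dissolved in 2% SDS, held at 4 °C overnight and sonicated 30 min. Fluorescence intensity compared with that of free compound (50 µM, or 5 µM for the more fluorescent analogue); expressed per 10⁸ cells/mL.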

Assay [2] deals with Staphylococcus aureus. In words: Binding affinity to methicillin-resistant Staphylococcus aureus MRSA1 assessed per 10^8 cells/ml at 5 uM after overnight incubation by fluorescence analysis. Format: functional, organism-based. Put shortly:
as §1

Assay [3] relates to Klebsiella pneumoniae. Put plainly: Photodynamic inactivation of Klebsiella pneumoniae ATCC 700603 assessed as lethality at 6 uM after overnight incubation by traditional surface plating method in presence of 126 J/cm 2 white light irradiation. Format: functional. A digest of the protocol: (§2)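 Mixed 1:1 with compound and kept in the dark at 37 °C for 30 min with shaking, then exposed to filtered xenon white light (400–800 nm, 350 mW/cm²). Cells diluted in PBS, ~10⁴ CFU/mL plated on LB agar and grown overnight at 37 °C. Treated-and-irradiated CFU divided by untreated, unirradiated CFU; triplicate. Dark controls had no irradiation.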

The subject of assay [4] is Staphylococcus aureus ATCC 25923. In words: Binding affinity to Staphylococcus aureus ATCC 25923 assessed per 10^8 cells/ml at 5 uM after overnight incubation by fluorescence analysis.
Assay [5] relates to Staphylococcus aureus. In words: Binding affinity to methicillin-resistant Staphylococcus aureus MRSA2 at 50 uM after overnight incubation by confocal image analysis. The format is functional, organism-based. Put shortly:
(§3)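 Incubated with 50 µM compound in the dark with shaking, washed twice in PBS and imaged by confocal fluorescence and differential interference contrast microscopy.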

Assay [6] concerns Staphylococcus aureus. In words: Binding affinity to methicillin-resistant Staphylococcus aureus MRSA1 at 50 uM after overnight incubation by confocal image analysis. Format: functional, organism-based. A digest of the protocol: as §3
Assay [7] relates to Staphylococcus aureus. Put plainly: Binding affinity to methicillin-resistant Staphylococcus aureus MRSA2 assessed per 10^8 cells/ml at 50 uM after overnight incubation by fluorescence analysis. Format: functional, organism-based. A digest of the protocol: as §1
The test system of assay [8] is Staphylococcus aureus. Put plainly: Binding affinity to methicillin-resistant Staphylococcus aureus MRSA1 assessed per 10^8 cells/ml at 50 uM after overnight incubation by fluorescence analysis. The format is functional, organism-based. Put shortly:
as §1

In assay [9] the test system is Staphylococcus aureus. Put plainly: Antibacterial activity against methicillin-resistant Staphylococcus aureus MRSA2 after 24 hrs. Format: functional. The settings on record: MRSA2, 24 h. A digest of the protocol:
(§4)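 Broth microdilution in Mueller–Hinton medium. Inocula grown from single colonies at 35 °C to 10⁸ CFU/mL by turbidimetry, then added at ~10⁶ CFU/mL to serial dilutions of compound starting at 256 µg/mL (stocks in ddH2O). Incubated 37 °C for 24 h.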

Assay [10] deals with Klebsiella pneumoniae. Put plainly: Antibacterial activity against Klebsiella pneumoniae ATCC 700603 after 24 hrs. The format is functional. The following applies: ATCC 700603, 24 h. Put shortly:
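Broth microdilution in Mueller-Hinton medium. A single LB-plate colony was grown in Mueller-Hinton broth at 35 °C for 2–6 h to 10⁸ CFU/mL by turbidimetry. Compounds were dissolved in ddH₂O and serially diluted in Mueller-Hinton medium from 256 downward. About 10⁶ CFU/mL bacteria were added, and plates were incubated at 37 °C for 24 h.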

In assay [11] the test system is Staphylococcus aureus. Put plainly: Antibacterial activity against methicillin-resistant Staphylococcus aureus MRSA1 after 24 hrs. The format is functional. The settings on record: MRSA1, 24 h. A digest of the protocol:
as §4

Assay [12] deals with Klebsiella pneumoniae. In words: Photodynamic inactivation of Klebsiella pneumoniae ATCC 700603 assessed as lethality at 6 uM after overnight incubation by traditional surface plating method in presence of 189 J/cm 2 white light irradiation. The format is functional. Put shortly: as §2
Assay [13] deals with Klebsiella pneumoniae. In words: Antibacterial activity against Klebsiella pneumoniae ATCC 700603 assessed as lethality at 10 uM after overnight incubation by traditional surface plating method. The format is functional. A digest of the protocol: as §2
Assay [14] relates to Klebsiella pneumoniae. Put plainly: Photodynamic inactivation of Klebsiella pneumoniae ATCC 700603 assessed as lethality at 10 uM after overnight incubation by traditional surface plating method in presence of 350 mW/cm2 white light irradiation. Format: functional. A digest of the protocol: as §2
Assay [15] in a line: Binding affinity to Klebsiella pneumoniae ATCC 700603 at 50 uM after overnight incubation by confocal image analysis.
The subject of assay [16] is metallo-beta-lactamase CcrA (Bacteroides fragilis). In words: Activity at Bacteroides fragilis metallo-beta-lactamase CcrA expressed in Escherichia coli BL21 (DE3) by Michaelis-Menten equation analysis.
Assay [17] deals with Staphylococcus aureus ATCC 25923. Put plainly: Binding affinity to Staphylococcus aureus ATCC 25923 assessed per 10^8 cells/ml at 50 uM after overnight incubation by fluorescence analysis.
The test system of assay [18] is metallo-beta-lactamase L1 (Stenotrophomonas maltophilia). Put plainly: Activity at Stenotrophomonas maltophilia metallo-beta-lactamase L1 expressed in Escherichia coli BL21 (DE3) by Michaelis-Menten equation analysis.

The source made the active and inactive calls. The calls are words filed in the database; no cut-off is given here.

With `O=C(O)c1cc2c(ccc3ccccc32)oc1=O`, the Activity stood at 0.033 µM in the assay on Staphylococcus aureus [1], 0.03 µM in the assay on Staphylococcus aureus [2] and 0.044 µM in assay [4]. Moreover, in the assay with Klebsiella pneumoniae [3], the result was inactive.
On to `O=C(Cc1cccs1)N[C@@H]1C(=O)N2C(C(=O)O)=C(CSc3ccc(NC(=O)c4cc5ccccc5oc4=O)cc3)CS[C@H]12`, for which the result (in the assay on Staphylococcus aureus [5]; in the assay with Staphylococcus aureus [6]; in [15]) was Active. Further, the Activity with Staphylococcus aureus [7] is 1.82 µM; in the assay on Staphylococcus aureus [8] it was 2.15 µM; in the assay on Klebsiella pneumoniae [12], >95%; with Klebsiella pneumoniae [3], 84%; in the assay on Klebsiella pneumoniae [13], <5%; in the assay on Klebsiella pneumoniae [14], >65%. Further, the Activity in assay [17] was determined as 2.13 µM. The MIC in the assay with Staphylococcus aureus [9], against Klebsiella pneumoniae [10] and with Staphylococcus aureus [11] was > 128 mg/L in each case. Also, the Km in assay [16] was 38.3 µM; in [18], 6.02 µM. Further, the Vmax was 1.05 µM/s in assay [16] and 0.471 µM/s in assay [18]. Further, the kcat was determined as 209 s⁻¹ in assay [16] and 23.5 s⁻¹ in [18].
On to `O=C(Cc1cccs1)N[C@@H]1C(=O)N2C(C(=O)O)=C(CSc3ccc(NC(=O)c4cc5c(ccc6ccccc65)oc4=O)cc3)CS[C@H]12`, for which the Activity turned out to be 2.95 µM in the assay on Staphylococcus aureus [7], 3.14 µM in the assay on Staphylococcus aureus [8] and 6.59 µM in [17]. Besides, the MIC with Staphylococcus aureus [9], against Klebsiella pneumoniae [10] and against Staphylococcus aureus [11] was > 128 mg/L in each case. Besides, the outcome in the assay with Klebsiella pneumoniae [3] was inactive. For the same compound, the Km amounted to 24.4 µM in assay [16] and 20.2 µM in [18]. For the same compound, the values for the Vmax in assay [16] and in assay [18] were 0.604 µM/s and 0.59 µM/s, respectively. In addition, the kcat in [16] stood at 121 s⁻¹; in assay [18], 29.5 s⁻¹.
Regarding `O=C(O)c1cc2ccccc2oc1=O`, the Activity in the assay with Staphylococcus aureus [7] was 0.81 µM; in the assay with Staphylococcus aureus [8], 0.71 µM; in assay [17] it was 0.68 µM.

The values above are taken from ChEMBL document CHEMBL2311278, “Novel fluorescent cephalosporins: synthesis, antimicrobial activity and photodynamic inactivation of antibiotic resistant bacteria” (2013).
